Source: ChEMBL document CHEMBL1125819, “Novel benzamides as selective and potent gastrokinetic agents. 2. Synthesis and structure-activity relationships of 4-amino-5-chloro-2-ethoxy-N-[[4-(4-fluorobenzyl)-2- morpholinyl]methyl] benzamide citrate (AS-4370) and related compounds” (J Med Chem, 1991)

Experiments:
[1] = system: Rattus norvegicus; test: Gastric emptying of phenol red semisolid meal in rats at dose of 2.0 mg/kg, administered perorally.; assay type: functional; settings: route oral
[2] = system: Mus musculus; test: Toxicity tested in mouse and expressed as number of dead mouse / number of mouse used after a dose of 1.0 g/kg perorally; + slight toxicity; assay type: organism-based; settings: in vivo, po, 1000 mg/kg
In short: (§1)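 Male ddY mice (18–25 g), groups of 10, given test compound dissolved or suspended in 0.5% tragacanth solution at a single oral dose of 1.0 g/kg. Mortality observed over 7 days after dosing and scored as dead/used per group; + corresponds to 0–2/10 dead.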

[3] = system: Rattus norvegicus; test: Gastric emptying of resin solid meal in rats at the dose of 2.0 mg/kg administered perorally.; assay type: functional; settings: route oral
[4] = system: Mus musculus; test: Gastric emptying of phenol red semisolid meal in mouse at the dose of 1.0 mg/kg administered perorally.; assay type: functional; settings: route oral
In short: (§2)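 Mice received oral test article in 0.5% tragacanth, four or five animals per dose. Emptying of a phenol red semisolid meal was expressed as percent enhancement over the mean of 0.5% tragacanth controls. Significance was tested by Duncan's multiple range test.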

[5] = system: Rattus norvegicus; test: Gastric emptying of phenol red semisolid meal in rats at the dose of 0.5 mg/kg administered perorally.; assay type: functional; settings: route oral
[6] = system: Rattus norvegicus; test: Gastric emptying of phenol red semisolid meal in rats at the dose of 0.2 mg/kg administered perorally.; assay type: functional; settings: route oral
[7] = system: Mus musculus; test: Gastric emptying of phenol red semisolid meal in mouse at the dose of 0.5 mg/kg administered perorally.; assay type: functional; settings: route oral; in short: as §2
[8] = system: Mus musculus; test: Toxicity tested in mouse and expressed as number of dead mouse / number of mouse used after a dose of 1.0 g/kg perorally; ++ moderate toxicity; assay type: organism-based; settings: in vivo, po, 1000 mg/kg; in short: as §1
[9] = system: Mus musculus; test: Toxicity tested in mouse and expressed as number of dead mouse / number of mouse used after a dose of 1.0 g/kg perorally; +++ potent toxicity; assay type: organism-based; settings: in vivo, po, 1000 mg/kg; in short: as §1

Structure (SMILES): CCOc1cc(NC=O)c(Cl)cc1C(=O)NCC1CN(Cc2ccc(F)cc2)CCO1 (centres undefined)
- GE [1]: 33%

Structure (SMILES): CCOc1cc(N)c(Cl)cc1C(=O)NCC1CN(Cc2cccc(C#N)c2)CCO1 (centres undefined)
- GE [1]: 33%

Structure (SMILES): CCOc1cc(N)c(Cl)cc1C(=O)NCC1CN(Cc2ccccc2Cl)CCO1 (centres undefined)
- Acute toxicity [2]: slight toxicity
- GE [1]: 51%

Structure (SMILES): COc1cc(N)c(Cl)cc1C(=O)NCC1CN(Cc2ccccc2C#N)CCO1 (centres undefined)
- Acute toxicity [2]: slight toxicity
- GE [1]: 43%

Structure (SMILES): CCOc1cc(N)c(Cl)cc1C(=O)NCC1CN(Cc2ccccc2C#N)CCO1 (centres undefined)
- GE [1]: 29%

Structure (SMILES): CCOc1cc(N)c(Cl)cc1C(=O)NCC1CN(Cc2ccc(C(=O)O)cc2)CCO1 (centres undefined)
- GE [1]: 13%

Structure (SMILES): COc1ccc(CN2CCOC(CNC(=O)c3cc(Cl)c(N)cc3OC)C2)cc1 (centres undefined)
- GE [1]: 10%

Structure (SMILES): CCOc1cc(N)c(Cl)cc1C(=O)NCC1CN(Cc2ccc(F)cc2F)CCO1 (centres undefined)
- GE [3]: 76%
- GE [4]: 89%
- GE [5]: 42%
- GE [6]: 0%
- GE [1]: 76%
- GE [7]: 83%

Structure (SMILES): CCOc1cc(N)c(Cl)cc1C(=O)NCC1CN(Cc2ccc(C#N)cc2)CCO1 (centres undefined)
- Acute toxicity [2]: slight toxicity
- GE [1]: 46%

Structure (SMILES): COc1cc(N)c(Cl)cc1C(=O)NCC1CN(Cc2ccc(Cl)cc2)CCO1 (centres undefined)
- Acute toxicity [8]: moderate toxicity
- GE [1]: 36%

Structure (SMILES): CCOc1cc(N)c(Cl)cc1C(=O)NCC1CN(Cc2ccc(Cl)cc2[N+](=O)[O-])CCO1 (centres undefined)
- GE [1]: 47%

Structure (SMILES): COc1cc(N)c(Cl)cc1C(=O)NCC1CN(Cc2c(F)c(F)c(F)c(F)c2F)CCO1 (centres undefined)
- Acute toxicity [2]: slight toxicity
- GE [1]: 39%

Structure (SMILES): COc1cc(N)c(Cl)cc1C(=O)NCC1CN(Cc2ccccc2)CCO1 (centres undefined)
- GE [3]: 16%
- GE [4]: 59%
- GE [5]: 18%
- Acute toxicity [8]: Partially active
- GE [1]: 39%
- GE [7]: 41%

Structure (SMILES): CCOc1cc(N)c(Cl)cc1C(=O)NCC1C[N+]([O-])(Cc2ccccc2Cl)CCO1 (centres undefined)
- GE [1]: 52%

Structure (SMILES): CCOc1cc(N)c(Cl)cc1C(=O)NCC1CN(Cc2c(F)c(F)c(F)c(F)c2F)CCO1 (centres undefined)
- GE [1]: 23%

Structure (SMILES): CCOc1cc(N)c(Cl)cc1C(=O)NCC1CN(Cc2ccc(Cl)cc2)CCO1 (centres undefined)
- GE [3]: 65%
- GE [4]: 21%
- GE [5]: 50%
- Acute toxicity [2]: slight toxicity
- GE [6]: 37%
- GE [1]: 63%
- GE [7]: 0%

Structure (SMILES): COc1cc(N)c(Cl)cc1C(=O)NCC1CN(Cc2ccc(N)cc2)CCO1 (centres undefined)
- GE [1]: 17%

Structure (SMILES): COc1cccc(CN2CCOC(CNC(=O)c3cc(Cl)c(N)cc3OC)C2)c1 (centres undefined)
- GE [1]: 10%

Structure (SMILES): COc1cc(N)c(Cl)cc1C(=O)NCC1CN(Cc2ccc(C#N)cc2)CCO1 (centres undefined)
- GE [3]: 36%
- GE [4]: 44%
- GE [5]: 21%
- Acute toxicity [2]: slight toxicity
- GE [6]: 0%
- GE [1]: 49%
- GE [7]: 15%

Structure (SMILES): COc1cc(N)c(Cl)cc1C(=O)NCC1CN(C(C)c2ccccc2)CCO1 (centres undefined)
- GE [1]: 42%
- Acute toxicity [9]: potent toxicity

Structure (SMILES): COc1cc(N)c(Cl)cc1C(=O)NCC1CN(Cc2cccc(C#N)c2)CCO1 (centres undefined)
- GE [1]: 42%
- Acute toxicity [9]: potent toxicity

Structure (SMILES): COc1cc(N)c(Cl)cc1C(=O)NCC1CN(Cc2ccc(C(F)(F)F)cc2)CCO1 (centres undefined)
- GE [1]: 23%

Structure (SMILES): COc1cc(N)c(Cl)cc1C(=O)NCC1CN(Cc2ccc(Br)cc2)CCO1 (centres undefined)
- GE [1]: 15%

Structure (SMILES): CCOc1cc(N)c(Cl)cc1C(=O)NCC1CN(Cc2cccc(Cl)c2)CCO1 (centres undefined)
- Acute toxicity [8]: moderate toxicity
- GE [1]: 58%

Structure (SMILES): CCOc1cc(N)c(Cl)cc1C(=O)NCC1CN(CCCc2ccccc2)CCO1 (centres undefined)
- GE [1]: 18%

Structure (SMILES): COc1cc(N)c(Cl)cc1C(=O)NCC1CN(Cc2ccccc2F)CCO1 (centres undefined)
- GE [1]: 28%

Structure (SMILES): COc1cc(N)c(Cl)cc1C(=O)NCC1CN(Cc2cccc(F)c2)CCO1 (centres undefined)
- GE [1]: 30%

Structure (SMILES): COc1cc(N)c(Cl)cc1C(=O)NCC1CN(Cc2ccc(Cl)c(Cl)c2)CCO1 (centres undefined)
- GE [1]: 16%

Structure (SMILES): COc1cc(N)c(Cl)cc1C(=O)NCC1CN(Cc2ccc(C(=O)O)cc2)CCO1 (centres undefined)
- GE [1]: 18%

Structure (SMILES): CCOc1cc(N)c(Cl)cc1C(=O)NCC1CN(Cc2cccc(F)c2)CCO1 (centres undefined)
- GE [1]: 54%

Structure (SMILES): COc1cc(N)c(Cl)cc1C(=O)NCC1CN(Cc2ccc(C)cc2)CCO1 (centres undefined)
- GE [1]: 11%

Structure (SMILES): COc1cc(N)c(Cl)cc1C(=O)NCC1CN(CCc2ccccc2)CCO1 (centres undefined)
- GE [1]: 29%

Structure (SMILES): CCOc1cc(N)c(Cl)cc1C(=O)NCC1CN(Cc2ccc(F)c(F)c2)CCO1 (centres undefined)
- GE [1]: 46%

Structure (SMILES): CCOc1cc(NC(C)=O)c(Cl)cc1C(=O)NCC1CN(Cc2ccc(F)cc2)CCO1 (centres undefined)
- GE [3]: 0%
- GE [4]: 82%
- GE [5]: 22%
- GE [6]: 33%
- GE [1]: 74%
- GE [7]: 75%

Structure (SMILES): COc1cc(N)c(Cl)cc1C(=O)NCC1CN(Cc2c(C)cc(C)cc2C)CCO1 (centres undefined)
- GE [1]: 5%

Structure (SMILES): CCOc1cc(N)c(Cl)cc1C(=O)NCC1C[N+](C)(Cc2ccccc2Cl)CCO1.[I-] (centres undefined)
- GE [1]: 34%

Structure (SMILES): CCOc1cc(N)c(Cl)cc1C(=O)NCC1CN(Cc2ccc(C(=O)OC)cc2)CCO1 (centres undefined)
- GE [1]: 52%

Structure (SMILES): CCOc1cc(N)c(Cl)cc1C(=O)NCC1CN(C(C)c2ccc(Cl)cc2)CCO1 (centres undefined)
- GE [1]: 33%

Structure (SMILES): CCOc1cc(N)c(Cl)cc1C(=O)NCC1CN(C(C)c2ccccc2)CCO1 (centres undefined)
- GE [1]: 44%
- Acute toxicity [9]: potent toxicity

Structure (SMILES): COc1cc(N)c(Cl)cc1C(=O)NCC1CN(C(C)c2ccc(F)cc2)CCO1 (centres undefined)
- GE [1]: 13%

Structure (SMILES): CCOc1cc(N)c(Cl)cc1C(=O)NCC1CN(Cc2ccc(F)cc2)CCO1 (centres undefined) [MOSAPRIDE]
- GE [3]: 79%
- GE [4]: 37%
- GE [5]: 46%
- Acute toxicity [8]: Partially active
- GE [6]: 44%
- GE [1]: 61%
- GE [7]: 44%

Structure (SMILES): CCOc1cc(N)c(Cl)cc1C(=O)NCC1CN(Cc2cc(F)cc(F)c2)CCO1 (centres undefined)
- GE [1]: 52%

Structure (SMILES): CCOc1cc(N)c(Cl)cc1C(=O)NCC1CN(Cc2ccccc2F)CCO1 (centres undefined)
- GE [1]: 60%

Structure (SMILES): CCOc1cc(N)c(Cl)cc1C(=O)NCC1CN(Cc2ccccc2)CCO1 (centres undefined)
- GE [3]: 58%
- GE [4]: 23%
- GE [5]: 34%
- Acute toxicity [2]: Partially active
- GE [1]: 54%
- GE [7]: 35%

Structure (SMILES): CCOc1cc(N)c(Cl)cc1C(=O)NCC1CN(Cc2cccc(C(F)(F)F)c2)CCO1 (centres undefined)
- GE [3]: 22%
- GE [4]: 21%
- GE [5]: 37%
- Acute toxicity [2]: slight toxicity
- GE [6]: 32%
- GE [1]: 58%
- GE [7]: 4%

Structure (SMILES): COc1cc(N)c(Cl)cc1C(=O)NCC1CN(Cc2ccc([N+](=O)[O-])cc2)CCO1 (centres undefined)
- GE [1]: 22%

Structure (SMILES): COc1cc(N)c(Cl)cc1C(=O)NCC1CN(Cc2cccc(C(F)(F)F)c2)CCO1 (centres undefined)
- Acute toxicity [8]: moderate toxicity
- GE [1]: 43%

Structure (SMILES): COc1cc(N)c(Cl)cc1C(=O)NCC1CN(Cc2ccc(F)cc2)CCO1 (centres undefined)
- GE [1]: 38%

Structure (SMILES): COc1cc(N)c(Cl)cc1C(=O)NCC1CN(C(c2ccccc2)c2ccccc2)CCO1 (centres undefined)
- GE [1]: 15%

Structure (SMILES): CCOc1cc(N)c(Cl)cc1C(=O)NCC1CN(CCCCc2ccccc2)CCO1 (centres undefined)
- GE [1]: 47%
